Active and inactive are the calls of the source. The calls are words filed in the database; no cut-off is given here.
What was measured:
HepG2 [1] = assay: Induction of morphological changes in human HepG2 cells assessed as mitosis with more than 2 poles at 1 umol after 24 hrs by DAPI staining-based immunofluorescence assay; assay type: functional, cell-based
In short: (§1)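 HepG2 cells were fixed, permeabilized and immunostained with an anti-α-tubulin antibody, with nuclei counterstained by DAPI. Nuclear and cytoskeletal (microtubule, mitotic spindle) morphology was then examined by immunofluorescence microscopy alongside untreated cells.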

[2] = Stability of compound at pH 5 after 24 hrs by HPLC-MS analysis; assay type: physicochemical; settings: buffer, pH 5, 24 h
HepG2 [3] = assay: Induction of morphological changes in human HepG2 cells assessed as abnormal nuclei at 1 umol after 24 hrs by DAPI staining-based immunofluorescence assay; assay type: functional, cell-based; in short: as §1
HepG2 [4] = assay: Induction of morphological changes in human HepG2 cells assessed as altered microtubule structure at 1 umol after 24 hrs by DAPI staining-based immunofluorescence assay; assay type: functional, cell-based; in short: as §1
HepG2 [5] = assay: Cytotoxicity against human HepG2 cells by MTS assay; assay type: functional
[6] = Stability of compound at pH 7.4 after 24 hrs by HPLC-MS analysis; assay type: physicochemical; settings: buffer, pH 7.4, 24 h
[7] = Binding affinity to rabbit asialoglycoprotein receptor by SPR assay; set-up: species or system Oryctolagus cuniculus

Row | Stability [2] | Stability [6] | Kd [7] | SMILES | Activity (HepG2 [1]) | Activity (HepG2 [3]) | Activity (HepG2 [4]) | CC50 (HepG2 [5])
1 | Stable | Stable | – | CC(=O)O[C@H]1C(=O)[C@@]2(C)[C@H]([C@H](OC(=O)c3ccccc3)[C@]3(O)C[C@H](OC(=O)[C@H](O)[C@@H](NC(=O)c4ccccc4)c4ccccc4)C(C)=C1C3(C)C)[C@]1(OC(C)=O)CO[C@@H]1C[C@@H]2O [PACLITAXEL] | Active | Active | Active | 120 to 210 nM
2 | Stable | Stable | 0.327 nM | C=CCO[C@@H]1O[C@H](Cn2cc(CCCC(=O)O[C@H]3C[C@H]4OC[C@@]4(OC(C)=O)[C@H]4[C@H](OC(=O)c5ccccc5)[C@]5(O)C[C@H](OC(=O)[C@H](OC(=O)CCCc6cn(C[C@H]7O[C@@H](OCC=C)[C@H](NC(C)=O)[C@@H](O)[C@H]7O)nn6)[C@@H](NC(=O)c6ccccc6)c6ccccc6)C(C)=C([C@@H](OC(C)=O)C(=O)[C@]34C)C5(C)C)nn2)[C@H](O)[C@H](O)[C@H]1NC(C)=O | – | – | – | –
3 | Stable | Stable | 1.36 nM | CC(=O)N[C@H]1[C@H](OCCCCCCNC(=O)CCOCC(COCCC(=O)NCCCCCCO[C@@H]2O[C@H](CO)[C@H](O)[C@H](O)[C@H]2NC(C)=O)(COCCC(=O)NCCCCCCO[C@@H]2O[C@H](CO)[C@H](O)[C@H](O)[C@H]2NC(C)=O)NC(=O)CCCCCCCCCCn2cc(CCCC(=O)O[C@@H](C(=O)O[C@H]3C[C@@]4(O)[C@@H](OC(=O)c5ccccc5)[C@@H]5[C@]6(OC(C)=O)CO[C@@H]6C[C@H](O)[C@@]5(C)C(=O)[C@H](OC(C)=O)C(=C3C)C4(C)C)[C@@H](NC(=O)c3ccccc3)c3ccccc3)nn2)O[C@H](CO)[C@H](O)[C@@H]1O | – | – | – | 110 nM
4 | Stable | Stable | – | CC(=O)N[C@H]1[C@H](OCCn2cc(CCCC(=O)O[C@H]3C[C@H]4OC[C@@]4(OC(C)=O)[C@H]4[C@H](OC(=O)c5ccccc5)[C@]5(O)C[C@H](OC(=O)[C@H](OC(=O)CCCc6cn(CCO[C@@H]7O[C@H](CO)[C@H](O)[C@H](O)[C@H]7NC(C)=O)nn6)[C@@H](NC(=O)c6ccccc6)c6ccccc6)C(C)=C([C@@H](OC(C)=O)C(=O)[C@]34C)C5(C)C)nn2)O[C@H](CO)[C@H](O)[C@@H]1O | Active | Active | Active | –
5 | – | – | 2.16 nM | CC(=O)N[C@H]1[C@H](OCCCCCCNC(=O)CCOCC(COCCC(=O)NCCCCCCO[C@@H]2O[C@H](CO)[C@H](O)[C@H](O)[C@H]2NC(C)=O)(COCCC(=O)NCCCCCCO[C@@H]2O[C@H](CO)[C@H](O)[C@H](O)[C@H]2NC(C)=O)NC(=O)CCCCCCCCCCN=[N+]=[N-])O[C@H](CO)[C@H](O)[C@@H]1O | – | – | – | –
6 | Stable | Stable | 2.21 nM | CC(=O)N[C@@H]1[C@@H](O)[C@@H](O)[C@@H](CO)O[C@H]1n1cc(CCCC(=O)O[C@@H](C(=O)O[C@H]2C[C@@]3(O)[C@@H](OC(=O)c4ccccc4)[C@@H]4[C@]5(OC(C)=O)CO[C@@H]5C[C@H](O)[C@@]4(C)C(=O)[C@H](OC(C)=O)C(=C2C)C3(C)C)[C@@H](NC(=O)c2ccccc2)c2ccccc2)nn1 | – | – | – | 92 nM
7 | Stable | Stable | 1.39 nM | CC(=O)N[C@@H]1[C@@H](O)[C@@H](O)[C@@H](CO)O[C@H]1n1cc(CCCC(=O)O[C@H]2C[C@H]3OC[C@@]3(OC(C)=O)[C@H]3[C@H](OC(=O)c4ccccc4)[C@]4(O)C[C@H](OC(=O)[C@H](OC(=O)CCCc5cn([C@@H]6O[C@H](CO)[C@H](O)[C@H](O)[C@H]6NC(C)=O)nn5)[C@@H](NC(=O)c5ccccc5)c5ccccc5)C(C)=C([C@@H](OC(C)=O)C(=O)[C@]23C)C4(C)C)nn1 | Active | Active | Active | 22900 nM
8 | Stable | Stable | 0.161 nM | C=CCO[C@@H]1O[C@H](Cn2cc(CCCC(=O)O[C@@H](C(=O)O[C@H]3C[C@@]4(O)[C@@H](OC(=O)c5ccccc5)[C@@H]5[C@]6(OC(C)=O)CO[C@@H]6C[C@H](O)[C@@]5(C)C(=O)[C@H](OC(C)=O)C(=C3C)C4(C)C)[C@@H](NC(=O)c3ccccc3)c3ccccc3)nn2)[C@H](O)[C@H](O)[C@H]1NC(C)=O | Active | Active | Active | 3250 nM
9 | Stable | Stable | 249 nM | CC(=O)N[C@H]1[C@H](OCCn2cc(CCCC(=O)O[C@@H](C(=O)O[C@H]3C[C@@]4(O)[C@@H](OC(=O)c5ccccc5)[C@@H]5[C@]6(OC(C)=O)CO[C@@H]6C[C@H](O)[C@@]5(C)C(=O)[C@H](OC(C)=O)C(=C3C)C4(C)C)[C@@H](NC(=O)c3ccccc3)c3ccccc3)nn2)O[C@H](CO)[C@H](O)[C@@H]1O | Active | Active | Active | 820 nM

Source: ChEMBL document CHEMBL4184105, “Synthesis and biological evaluation of novel mono- and bivalent ASGP-R-targeted drug-conjugates” (Bioorg Med Chem Lett, 2018)
